Broadly, the IC50 is the concentration that gives 50% inhibition.

The target of test [1] is Recombinant human integrin αvβ3 receptor (Homo sapiens, UniProt P05106+P06756). It counts as binding. The conditions noted are these: competition with biotinylated vitronectin for the isolated αvβ3 receptor. In short, it runs like this: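 Test compound competes with biotinylated vitronectin for binding to the αvβ3 receptor. IC50 is the concentration giving 50 % inhibition of vitronectin binding, estimated by curve fitting. Values are mean ± SD of duplicate determinations.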
Sequence of Recombinant human integrin αvβ3 receptor (P06756 31-992 limits assumed): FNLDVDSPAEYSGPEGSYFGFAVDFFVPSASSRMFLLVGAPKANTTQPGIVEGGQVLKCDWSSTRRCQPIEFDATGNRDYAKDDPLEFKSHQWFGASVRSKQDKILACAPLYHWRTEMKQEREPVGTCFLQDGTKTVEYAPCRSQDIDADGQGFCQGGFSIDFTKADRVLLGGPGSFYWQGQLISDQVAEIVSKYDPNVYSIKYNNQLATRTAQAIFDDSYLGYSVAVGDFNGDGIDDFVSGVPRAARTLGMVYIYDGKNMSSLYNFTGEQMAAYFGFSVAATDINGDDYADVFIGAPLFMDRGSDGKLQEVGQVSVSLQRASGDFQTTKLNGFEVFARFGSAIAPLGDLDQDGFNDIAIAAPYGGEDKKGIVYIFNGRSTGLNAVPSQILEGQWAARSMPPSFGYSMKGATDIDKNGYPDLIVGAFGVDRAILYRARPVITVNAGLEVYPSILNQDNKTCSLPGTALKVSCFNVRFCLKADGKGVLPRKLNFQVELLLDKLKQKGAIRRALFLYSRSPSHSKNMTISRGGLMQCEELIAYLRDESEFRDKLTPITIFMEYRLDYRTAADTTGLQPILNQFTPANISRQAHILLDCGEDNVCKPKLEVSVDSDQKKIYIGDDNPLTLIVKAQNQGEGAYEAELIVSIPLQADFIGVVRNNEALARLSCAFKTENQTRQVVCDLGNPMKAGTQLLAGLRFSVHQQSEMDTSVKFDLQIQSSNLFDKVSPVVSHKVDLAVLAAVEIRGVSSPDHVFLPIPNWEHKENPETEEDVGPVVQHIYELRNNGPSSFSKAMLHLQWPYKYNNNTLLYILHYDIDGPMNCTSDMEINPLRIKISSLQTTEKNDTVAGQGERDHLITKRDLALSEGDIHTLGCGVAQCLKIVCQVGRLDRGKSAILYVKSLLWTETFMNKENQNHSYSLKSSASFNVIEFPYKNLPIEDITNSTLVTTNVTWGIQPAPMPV
Sequence of Recombinant human integrin αvβ3 receptor (P05106 27-718 limits assumed): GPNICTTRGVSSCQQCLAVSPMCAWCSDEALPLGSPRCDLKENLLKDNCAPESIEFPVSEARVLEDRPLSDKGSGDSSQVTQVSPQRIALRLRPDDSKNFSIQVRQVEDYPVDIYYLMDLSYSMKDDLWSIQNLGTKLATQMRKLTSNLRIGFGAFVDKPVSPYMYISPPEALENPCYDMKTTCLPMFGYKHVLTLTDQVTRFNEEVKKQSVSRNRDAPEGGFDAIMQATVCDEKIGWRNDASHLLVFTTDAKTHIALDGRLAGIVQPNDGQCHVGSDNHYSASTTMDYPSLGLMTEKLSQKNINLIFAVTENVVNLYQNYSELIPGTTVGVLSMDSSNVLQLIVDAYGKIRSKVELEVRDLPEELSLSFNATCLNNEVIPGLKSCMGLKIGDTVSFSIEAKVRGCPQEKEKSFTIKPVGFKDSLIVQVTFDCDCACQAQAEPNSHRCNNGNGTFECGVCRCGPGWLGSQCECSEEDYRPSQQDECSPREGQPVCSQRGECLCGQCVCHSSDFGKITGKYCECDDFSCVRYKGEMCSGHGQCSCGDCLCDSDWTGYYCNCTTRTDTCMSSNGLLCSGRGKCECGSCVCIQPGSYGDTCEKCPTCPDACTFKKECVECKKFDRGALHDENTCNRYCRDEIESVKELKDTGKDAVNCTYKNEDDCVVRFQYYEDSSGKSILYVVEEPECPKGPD

The test system of test [2] is αvβ3‐expressing human renal cell carcinoma 786‐O cells. The test can be described thus: Cell antiproliferative assay, 96 h, with or without elastase. It counts as cell-based. The settings on record: 786-0, 96 h. In short, it runs like this: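 786‐O renal carcinoma cells (αvβ3-positive) exposed to test compound for 96 h, with or without 50 nm elastase from human leukocytes. IC50 taken as the concentration giving 50 % inhibition of cell viability. Samples run in triplicate.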

Where two headings read alike, the source gives them in different places.

Take `CN1C(=CC=CC=CC2=[N+](CCCCCC(=O)NCc3ccc(CN4C(=O)[C@@H]5CC(=O)N[C@@H](CCCNC(=N)N)C(=O)NCC(=O)N[C@@H](CC(=O)O)C(=O)NC[C@@H]4C(=O)N5)cc3)c3ccc(S(=O)(=O)[O-])cc3C2(C)C)C(C)(C)c2cc(S(=O)(=O)O)ccc21` [compound 2, cyclo(DKP‐RGD)‐sCy5]: the “αvβ3 integrin binding IC50, in words” value in test [1] is given as “low‐nanomolar”.

`N=C(N)NCCC[C@@H]1NC(=O)C[C@@H]2NC(=O)[C@@H](CNC(=O)[C@H](CC(=O)O)NC(=O)CCNC1=O)N(Cc1ccccc1)C2=O` [compound 3, cyclo(DKP‐RβAD)]: the “αvβ3 integrin binding IC50, in words” value in test [1] is recorded as “micromolar”.

For `CC(=O)O[C@H]1C(=O)[C@@]2(C)[C@H]([C@H](OC(=O)c3ccccc3)[C@]3(O)C[C@H](OC(=O)[C@H](O)[C@@H](NC(=O)c4ccccc4)c4ccccc4)C(C)=C1C3(C)C)[C@]1(OC(C)=O)CO[C@@H]1C[C@@H]2O` [compound 12, Paclitaxel], the IC50 was found to be 35.8 ± 16.7 nM in test [2] (read-out: IC50, added elastase NO) and 29.5 ± 7.6 nM in test [2] (read-out: IC50, added elastase YES).

The record behind these values is publication PMC6471013 (Chemistry (Weinheim an Der Bergstrasse, Germany), 2018).
